Screens (PubChem BioAssay)
miR-122 sensor: miR-122 inhibition in Huh7 cells | Huh7 miR-122 Renilla luciferase sensor, 48 h; neutral wells = 0, positive control = 100 | activation (reporter increase), % at 12.5 µM | 340,000 compounds, 0.3% hits | AID 602342;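 active = mean replicate activation score at least 90 and every replicate individually at or above 90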;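 also: higher luciferase means less miR-122 activity so hits act as miR-122 inhibitors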
C-LANA FP: blocks KSHV LANA C-terminal domain binding to DNA. inhibition, % at 9 µM. AID 504423. MBP-C-LANA/FAM-LBS DNA binding, fluorescence polarization. 340,000 compounds, 0.078% hits;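 active = highest replicate inhibition at or above 60% at 9 µM, even if other replicates fall short; inactive = all replicates below 60% inhibition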
CAL PDZ FP-1: blocks peptide binding to the human CAL PDZ domain | Q9HD26 | purified CAL PDZ, TMR-peptide fluorescence polarization, 1 h | inhibition, % at 24.9 µM | 300,000 compounds, 0.92% hits | AID 602252;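 active = mean inhibition of at least 30% with at least half of replicates also reaching 30%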
Keap1-Nrf2 PPI: Keap1-Nrf2 (human) interaction inhibition | Keap1 Kelch-Nrf2 peptide fluorescence polarization, 1536-well | inhibition, % at 9.4 µM | 340,000 compounds, 0.15% hits | AID 504523; in the data active = inhibition above about 12%;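 also: human Keap1 Kelch domain with fluorescein labeled Nrf2 9mer peptide probe; higher means more block of Keap1 binding to Nrf2 peptide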
Target sequence (Q14145 whole entry, looked up, the tested form may be a part): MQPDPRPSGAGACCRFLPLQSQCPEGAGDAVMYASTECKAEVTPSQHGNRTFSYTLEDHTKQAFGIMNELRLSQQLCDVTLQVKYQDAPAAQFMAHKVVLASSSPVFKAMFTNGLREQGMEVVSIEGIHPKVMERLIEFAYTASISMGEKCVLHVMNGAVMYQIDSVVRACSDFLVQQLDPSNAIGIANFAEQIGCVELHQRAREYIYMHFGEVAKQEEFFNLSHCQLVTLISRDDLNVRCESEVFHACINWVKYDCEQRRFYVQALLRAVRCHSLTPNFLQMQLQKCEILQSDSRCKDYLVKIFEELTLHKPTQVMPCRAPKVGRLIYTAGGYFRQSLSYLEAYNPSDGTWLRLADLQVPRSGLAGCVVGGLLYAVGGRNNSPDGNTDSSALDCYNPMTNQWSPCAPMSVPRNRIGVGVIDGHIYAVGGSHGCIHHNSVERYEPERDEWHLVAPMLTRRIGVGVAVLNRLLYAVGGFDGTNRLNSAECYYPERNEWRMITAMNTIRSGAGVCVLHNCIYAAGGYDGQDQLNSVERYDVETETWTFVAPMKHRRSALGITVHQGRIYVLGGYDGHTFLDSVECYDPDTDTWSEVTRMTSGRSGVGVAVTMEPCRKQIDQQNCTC
CAL PDZ FP-2: blocks peptide binding to human CAL PDZ domain; Q9HD26; purified CAL PDZ, TMR-peptide fluorescence polarization, 1 h; inhibition, % at 20 µM; 330,000 compounds, 0.02% hits; AID 504414;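 active = highest replicate inhibition of at least 40%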
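Test system: purified CerCALP PDZ construct; Compound dosing: one concentration, 20 µM compound; Also added: TMR-labelled reporter peptide T*-PRC34 bound in PDZ groove; Read-out: inhibition from polarization loss; Controls: unlabelled peptide and DMSO controls; Signal: FP readout, S and P plane fluorescence; Incubation: 1 h at RT.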
A number is an active result; ! = not active in a repeat; [ ] = dose if it differs, or a comment. Shown are actives, neighbours in structure and some others; about 1.1% of the full set was active somewhere.

`COCC(=O)N(C)C[C@H]1Oc2ncc(-c3ccc(F)cc3)cc2C(=O)N([C@H](C)CO)C[C@H]1C` gave miR-122 sensor inactive.
O=C1CCCN1CC(O)CS(=O)(=O)Cc1ccccc1 (configuration not stated) was read as C-LANA FP inactive, CAL PDZ FP-1 46.0 and Keap1-Nrf2 PPI inactive.
Screening O=C1c2ccccc2C(=O)N1COc1ccc(S(=O)(=O)N2CCOCC2)cc1[N+](=O)[O-] returned miR-122 sensor inactive, C-LANA FP inactive, CAL PDZ FP-1 50.3, Keap1-Nrf2 PPI inactive and CAL PDZ FP-2 inactive.
`c1ccc(-c2noc(CC3CCCCC3)n2)cc1` gave miR-122 sensor inactive, C-LANA FP inactive, CAL PDZ FP-1 40, Keap1-Nrf2 PPI inactive and CAL PDZ FP-2 inactive.
For Cc1ccc(C(=O)n2nc(-c3ccccc3)nc2NCc2ccco2)cc1 the results were miR-122 sensor inactive, C-LANA FP inactive, CAL PDZ FP-1 inactive, Keap1-Nrf2 PPI inactive and CAL PDZ FP-2 inactive.
Screening C[C@H]1CN([C@@H](C)CO)C(=O)Cc2cc(N(C)C)ccc2O[C@@H]1CN(C)C returned miR-122 sensor inactive.
`C[C@H](CO)N1C[C@H](C)[C@@H](CN(C)Cc2ccc(Cl)c(Cl)c2)Oc2c(NS(=O)(=O)c3cccs3)cccc2C1=O` gave miR-122 sensor 95.4!, C-LANA FP inactive, CAL PDZ FP-1 inactive, Keap1-Nrf2 PPI inactive and CAL PDZ FP-2 inactive.
`C[C@@H]1CN([C@H](C)CO)C(=O)c2cccc(NC(=O)NC3CCCCC3)c2O[C@@H]1CN(C)Cc1ccc2c(c1)OCO2` gave miR-122 sensor inactive.
Screening O=C1CC2c3ccccc3C1C1C(=O)N(Cc3ccccc3)C(=O)C21 (configuration not stated) returned C-LANA FP inactive, CAL PDZ FP-1 35, Keap1-Nrf2 PPI inactive and CAL PDZ FP-2 inactive.
Screening COC(=O)[C@H](CC(C)C)N1Cc2cc(OC)cc(OC)c2-c2ccccc2S1(=O)=O returned miR-122 sensor inactive, C-LANA FP inactive, CAL PDZ FP-1 51, Keap1-Nrf2 PPI inactive and CAL PDZ FP-2 inactive.
`O=C(NNC(=O)c1ccc(Cl)c(Cl)c1)c1cccnc1` gave miR-122 sensor inactive, C-LANA FP inactive, CAL PDZ FP-1 inactive, Keap1-Nrf2 PPI inactive and CAL PDZ FP-2 92.
Screening CCc1nnc(NS(=O)(=O)c2ccc(N3C(=O)c4ccccc4C3=O)cc2)s1 returned C-LANA FP inactive, CAL PDZ FP-1 84.4, Keap1-Nrf2 PPI inactive and CAL PDZ FP-2 inactive.
For Cn1c(=O)n(CC(=O)Nc2ccccc2)c2ccccc21 the results were C-LANA FP inactive, CAL PDZ FP-1 inactive, Keap1-Nrf2 PPI inactive and CAL PDZ FP-2 inactive.
For N#Cc1ccc(CSc2nc(N)cc(N)n2)cc1 the results were miR-122 sensor inactive, C-LANA FP inactive, CAL PDZ FP-1 72, Keap1-Nrf2 PPI inactive and CAL PDZ FP-2 inactive.
`CC1CCCN(C(=O)Cn2nnc(-c3ccc(F)cc3)n2)C1` (configuration not stated) gave miR-122 sensor inactive, C-LANA FP inactive, Keap1-Nrf2 PPI inactive and CAL PDZ FP-2 inactive.
Screening O=Cc1cc(N=Nc2ccc(S(=O)(=O)O)cc2)ccc1O returned C-LANA FP inactive, CAL PDZ FP-1 inactive, Keap1-Nrf2 PPI inactive and CAL PDZ FP-2 inactive.
`CCOc1cc(S(=O)(=O)NCCc2cccc(C)c2)c(OCC)cc1-n1cnnn1` gave miR-122 sensor inactive, C-LANA FP inactive, CAL PDZ FP-1 inactive, Keap1-Nrf2 PPI inactive and CAL PDZ FP-2 inactive.
For C[C@H](CO)N1C[C@H](C)[C@@H](CN(C)C)Oc2ccc(NC(=O)Nc3ccc4c(c3)OCO4)cc2CC1=O the results were miR-122 sensor inactive.
`COc1ccc(Cn2c(=O)n(Cc3ccco3)c(=N)c3c4c(sc32)COC(C)(C)C4)cc1` gave miR-122 sensor inactive, C-LANA FP inactive, CAL PDZ FP-1 59, Keap1-Nrf2 PPI inactive and CAL PDZ FP-2 inactive.
For CC(C)NC(=O)N(C)C[C@H]1Oc2ccc(NC(=O)Nc3ccc4c(c3)OCO4)cc2CC(=O)N([C@H](C)CO)C[C@H]1C the results were miR-122 sensor inactive.
CC(C)(C)C(=O)Nc1ccnn1C1CCN(C(=O)c2ccc(Cl)cc2F)CC1 was read as miR-122 sensor inactive, C-LANA FP inactive, CAL PDZ FP-1 44.4, Keap1-Nrf2 PPI inactive and CAL PDZ FP-2 inactive.
Screening CN1C(=O)c2cc(NC(=O)NCc3ccccc3)ccc2OC[C@@H]2O[C@H](CC(=O)NCC3CCCCC3)CC[C@@H]21 returned miR-122 sensor 173[16.7 µM].
C[C@@H]1CN([C@H](C)CO)C(=O)Cc2cc(NC(=O)Nc3cccc4ccccc34)ccc2O[C@@H]1CN(C)S(=O)(=O)c1ccc(F)cc1 was read as miR-122 sensor inactive.
CN(c1ccccc1)S(=O)(=O)c1cccc(C(=O)NCCc2c[nH]c3ccccc23)c1 was read as miR-122 sensor inactive, C-LANA FP inactive, CAL PDZ FP-1 59.4, Keap1-Nrf2 PPI inactive and CAL PDZ FP-2 inactive.
`CC(C)NC(=O)N1C[C@H]2[C@@H](c3ccccc31)[C@H](CO)N2C(=O)NC(C)C` gave miR-122 sensor inactive.
Screening Cc1cccc(NC(=O)CSCC(=O)Nc2ccc(N3CCOCC3)cc2N2CCOCC2)c1 returned miR-122 sensor inactive, C-LANA FP inactive, CAL PDZ FP-1 89.1, Keap1-Nrf2 PPI inactive and CAL PDZ FP-2 inactive.
`Cc1cccc(C(=O)NCC(=O)OCC(=O)c2cc(C)n(CC3CCCO3)c2C)c1` (configuration not stated) gave C-LANA FP inactive, CAL PDZ FP-1 89.5, Keap1-Nrf2 PPI inactive and CAL PDZ FP-2 inactive.
Screening CCOC(=O)C1CCCN(CCc2ccccc2)C1 (configuration not stated) returned miR-122 sensor inactive, C-LANA FP inactive, Keap1-Nrf2 PPI inactive and CAL PDZ FP-2 inactive.
`C[C@@H]1CN([C@H](C)CO)C(=O)c2cc(C#CC3CC3)cnc2O[C@H]1CN(C)C(=O)c1ccncc1` gave miR-122 sensor inactive.
Screening O=C(NCc1ccccc1)c1cc2ccccc2oc1=O returned miR-122 sensor inactive, C-LANA FP inactive, CAL PDZ FP-1 68, Keap1-Nrf2 PPI inactive and CAL PDZ FP-2 inactive.
Screening CCN(CC)CCOC(=O)c1ccc(NC(=O)CSc2nnc(-c3cccs3)n2CC)cc1 returned miR-122 sensor inactive, C-LANA FP inactive, CAL PDZ FP-1 61, Keap1-Nrf2 PPI inactive and CAL PDZ FP-2 inactive.
`CCCCN(CC)CCNC(=O)Cn1cnc2sc(C)c(S(=O)(=O)N3CCC(C)CC3)c2c1=O` gave miR-122 sensor inactive, C-LANA FP inactive, CAL PDZ FP-1 44, Keap1-Nrf2 PPI inactive and CAL PDZ FP-2 inactive.
For Cc1ccc(NC(=O)c2ccc(C)c(S(=O)(=O)N3CCOCC3)c2)nc1 the results were miR-122 sensor inactive, C-LANA FP inactive, CAL PDZ FP-1 inactive, Keap1-Nrf2 PPI inactive and CAL PDZ FP-2 inactive.
